# Experimental data gathered from unrelated publications.
# Lines come from different studies, so protocols differ.
# Target: Activin receptor type-1B (ACVR1B, Homo sapiens, UniProt P36896)
# Sequence (P36896 24-505, as in one of the studies): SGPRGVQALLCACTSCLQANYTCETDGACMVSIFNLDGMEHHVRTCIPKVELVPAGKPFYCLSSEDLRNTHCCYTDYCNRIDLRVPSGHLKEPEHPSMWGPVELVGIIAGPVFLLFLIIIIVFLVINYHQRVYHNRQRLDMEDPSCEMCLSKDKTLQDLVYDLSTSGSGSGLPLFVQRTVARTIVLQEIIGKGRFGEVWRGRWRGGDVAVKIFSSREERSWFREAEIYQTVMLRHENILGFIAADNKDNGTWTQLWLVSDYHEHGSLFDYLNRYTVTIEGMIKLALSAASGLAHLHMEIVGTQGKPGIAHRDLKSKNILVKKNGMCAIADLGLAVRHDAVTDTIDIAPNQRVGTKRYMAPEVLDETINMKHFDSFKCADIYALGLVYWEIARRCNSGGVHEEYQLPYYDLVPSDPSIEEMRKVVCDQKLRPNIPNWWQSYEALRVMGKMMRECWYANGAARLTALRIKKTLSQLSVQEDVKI
SMILES,assay,conditions,quantity,result
C=CC(=O)N1CCC([C@@H]2CCNc3c(C(N)=O)c(-c4ccc(Oc5ccccc5)cc4)nn32)CC1,"enzyme activity, inhibitor",1 µM,inhibition,5%
N#Cc1ccc(NC(=O)Nc2ccccc2)cc1,"cell-free assay, competition with immobilised ligand",25 µM,remaining binding,100%
CCCCC(=O)Nc1ccc(-c2ccc3ncn(CCC)c(=O)c3c2)cn1,"binding, competition with immobilised ligand",0.5 µM,remaining binding,87%
C#Cc1cnc(Nc2ccnc(CO)c2)nc1Nc1ccccc1S(C)(=O)=NC#N (stereo not drawn),cell-free assay,1 µM,remaining signal,52%
Cc1ccc(NC(=O)c2ccnc(C(F)(F)F)c2)cc1-c1cc(OCCO)nc(N2CCOCC2)c1,"binding, competition with immobilised ligand",1 µM,remaining binding,99%
COc1ccc2oc(-c3ccc4nc(N)oc4c3)c/c(=N\c3ccccc3NC(=O)CCN)c2c1,binding,1 µM,remaining binding,108%
C1=C/COCc2cc(ccc2OCCN2CCCC2)Nc2nccc(n2)-c2cccc(c2)COC/1,binding,0.1 µM,remaining binding,91%
CC#CC(=O)N1CCC[C@H]1c1nc(-c2ccc(C(=O)Nc3ccccn3)cc2)c2c(N)nccn12,"enzyme activity, inhibitor",1 µM,inhibition,1%
C[C@H]1CC[C@H](n2c3cnccc3c3cnc(Nc4ccc5c(n4)CCN(C(=O)CO)C5)nc32)CC1,"cell-free assay, competition with immobilised ligand",1 µM,remaining binding,96%
